Columns and labels:
[1] = Unbound AUC (0 to 480 mins) in mouse prostate at 23 umol/kg, ip administered as bolus by LC-MS analysis; assay type: ADME, organism-based, Prostate gland; details: in vivo
How it was run: (§1)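 Male mice (25 ± 5 g) dosed i.p. as a bolus at 23 µmol/kg in DMSO/hydroxypropyl-β-cyclodextrin/saline vehicle, sampled at time points 10–480 min; plasma and tissue homogenates (1:3 water) analysed by LC-MS. […] Mean ± SEM.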

[2] = target: T1, Large neutral amino acids transporter small subunit 1 (Homo sapiens, UniProt Q01650); experiment: Drug uptake in human MCF7 cells assessed as LAT1 mediated drug transport per mg of protein at 100 uM measured 30 mins after cold wash by HPLC analysis; assay type: ADME, cell-based; details: mcf7, 0.5 h
How it was run: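 MCF-7 monolayers were incubated with 100 µM compound in HBSS at 37 °C for 5 or 30 min. Cells got three washes with ice-cold or warm (37 °C) HBSS; in the warm 30 min arm they were washed after 5 min and again after 30 min. Lysates (0.1 M NaOH) were quantified by HPLC-UV against a spiked lysate standard curve and normalised to protein (Bio-Rad assay).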

[3] = Tmax in mouse brain at 23 umol/kg, ip administered as bolus by LC-MS analysis; assay type: ADME, organism-based
How it was run: (§2)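 Adult male mice (25 ± 5 g) given a single i.p. bolus of 23 µmol/kg, dosing solution 1.36 mM in 10% (v/v) DMSO, 20% (w/v) hydroxypropyl-β-cyclodextrin, 0.9% NaCl in water. Decapitation at time points 10–480 min; plasma, brain, liver, prostate, kidney, heart collected. Acetonitrile precipitation with repaglinide internal standard, LC-MS (ESI positive). tmax and t½β taken from concentration-time data; mean ± SEM, n=3.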

[4] = Cmax in mouse prostate at 23 umol/kg, ip administered as bolus by LC-MS analysis; assay type: ADME, organism-based, Prostate gland; set-up: dose 23 umol/kg, route intraperitoneal; details: in vivo
How it was run: (§3)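 Male adult mice (25 ± 5 g) given a single i.p. bolus at 23 µmol/kg. The dosing solution was 1.36 mM in 10% (v/v) DMSO, 20% (w/v) hydroxypropyl-β-cyclodextrin and 0.9% NaCl. Animals were decapitated at seven time points from 10 to 480 min. Plasma and tissues were acetonitrile-precipitated with repaglinide internal standard and analysed by LC-MS. Parameters were derived from concentration–time data, mean ± SEM (n=3).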

[5] = target: T1, Large neutral amino acids transporter small subunit 1; experiment: Inhibition of LAT1 in human MCF7 cells assessed as potentiation of cisplatin-induced antiproliferative activity by measuring reduction in cell viability at 100 uM measured after 48 hrs by resazurin dye-based fluorimetric analysis
How it was run: (§4)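 MCF-7 cells seeded 2 × 10^4/well on collagen-coated plates, treated one day later in growth medium with inhibitor (25 or 100 µM) plus bestatin or cisplatin (100 µM) for up to 3 days. Viability read daily by resazurin fluorescence (ex 560/em 590 nm). Viability is treated relative to untreated control. Mean ± SD, n=3.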

[6] = target: T1, Large neutral amino acids transporter small subunit 1; experiment: Inhibition of LAT1 in human MCF7 cells assessed as potentiation of cisplatin-induced antiproliferative activity by measuring reduction in cell viability at 100 uM measured after 24 hrs by resazurin dye-based fluorimetric analysis; how it was run: as §4
[7] = Unbound AUC (0 to 480 mins) in mouse liver at 23 umol/kg, ip administered as bolus by LC-MS analysis; assay type: ADME, organism-based; details: in vivo; how it was run: as §1
[8] = target: T1, Large neutral amino acids transporter small subunit 1; experiment: Competitive inhibition of [14C]-L-leucine uptake at LAT1 in human MCF7 cells at 100 uM preincubated for 10 mins followed by addition of substrate measured during 5 mins by liquid scintillation counting; assay type: cell-based
How it was run: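 MCF-7 cells seeded 1 × 10^5/well, used one day later. Washed and pre-incubated 10 min at 37 °C in choline-chloride HBSS (Na+-free, 25 mM HEPES, pH 7.4), then 5 min at 37 °C with 0.157 µM [14C]-L-leucine plus 1-1000 µM inhibitor (DMSO blank). Ice-cold washes, NaOH lysis, scintillation counting. IC50 by nonlinear regression over 8 concentrations. Mean ± SD, n=3.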

[9] = Unbound AUC (0 to 480 mins) in mouse plasma at 23 umol/kg, ip administered as bolus by LC-MS analysis; assay type: ADME, organism-based; details: in vivo; how it was run: as §1
[10] = target: T2, Large neutral amino acids transporter small subunit 1 (Mus musculus, UniProt Q9Z127); experiment: Ratio of Kin for L-leucine to Kin for test compound for LAT1-mediated drug uptake in mouse brain; assay type: ADME, tissue-based; details: in vivo
How it was run: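 In situ brain perfusion in anaesthetised adult male mice (ketamine/xylazine i.p.) via right common carotid at 2.5 mL/min, 37 °C. Perfusate was 0.157 µM [14C]-L-leucine for 30 s or 100 µM test compound for 60 s, then 2 s drug-free buffer at 4 °C. Kin = Qtot/(Cpf × T). Mean ± SD, n=3-4.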

[11] = Cmax in mouse kidney at 23 umol/kg, ip administered as bolus by LC-MS analysis; assay type: ADME, organism-based; set-up: dose 23 umol/kg, route intraperitoneal; details: in vivo; how it was run: as §3
[12] = AUC (0 to 480 min) in mouse liver at 23 umol/kg, ip administered as bolus by LC-MS analysis; assay type: ADME, organism-based; set-up: dose 23 umol/kg, time < 8 hr, route intraperitoneal; details: in vivo, 8 h; how it was run: as §3
[13] = Tmax in mouse kidney at 23 umol/kg, ip administered as bolus by LC-MS analysis; assay type: ADME, organism-based; how it was run: as §2
[14] = Fraction unbound in mouse liver at 23 umol/kg, ip administered as bolus by LC-MS analysis; assay type: ADME, organism-based
How it was run: (§5)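 Unbound fraction was measured by equilibrium dialysis at 100 µM in mouse plasma and in brain, liver, kidney, heart and prostate homogenates.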

[15] = Metabolic stability in human plasma at 37 degreeC in presence of NADPH regenerating system measured after 2 hrs by HPLC analysis; assay type: ADME, cell-free
[16] = target: T1, Large neutral amino acids transporter small subunit 1; experiment: Inhibition of LAT1 in human MCF7 cells assessed as potentiation of cisplatin-induced antiproliferative activity by measuring reduction in cell viability at 25 uM measured after 72 hrs by resazurin dye-based fluorimetric analysis; how it was run: as §4
[17] = AUC (0 to 480 min) in mouse heart at 23 umol/kg, ip administered as bolus by LC-MS analysis; assay type: ADME, organism-based; set-up: dose 23 umol/kg, time < 8 hr, route intraperitoneal; details: in vivo, 8 h; how it was run: as §3
[18] = Fraction unbound in mouse brain at 23 umol/kg, ip administered as bolus by LC-MS analysis; assay type: ADME, organism-based; how it was run: as §5
[19] = target: T2, Large neutral amino acids transporter small subunit 1; experiment: Drug uptake in mouse brain assessed as LAT1-mediated unidirectional transfer constant measured after perfusion; assay type: ADME, tissue-based; details: in vivo
How it was run: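 In situ brain perfusion in anaesthetised male mice used 100 µM compound at 37 °C, 2.5 mL/min, for 60 s, then 2 s drug-free buffer at 4 °C. Kin = Qtot/(Cpf × T); mean ± SD, n=3.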

[20] = Tmax in mouse prostate at 23 umol/kg, ip administered as bolus by LC-MS analysis; assay type: ADME, organism-based, Prostate gland; how it was run: as §2
[21] = test system: Mus musculus; experiment: Binding affinity to LAT1 in mouse brain assessed as inhibition of [14C]-L-leucine uptake at 23 umol/kg, ip measured 180 mins post perfusion with [14C]-L-leucine; assay type: functional; details: 3 h
How it was run: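 Mice under ketamine/xylazine anaesthesia had the right common carotid artery cannulated. Brains were perfused at 37 °C, 2.5 mL/min, for 30 s with 0.157 µM [14C]-L-leucine, then 2 s with analyte-free buffer at 4 °C. Perfusion took place 10 or 180 min after 23 µmol/kg i.p. dosing.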

[22] = target: T1, Large neutral amino acids transporter small subunit 1; experiment: Inhibition of LAT1 in human MCF7 cells assessed as potentiation of bestatin-induced antiproliferative activity by measuring reduction in cell viability at 100 uM measured after 72 hrs by resazurin dye-based fluorimetric analysis; how it was run: as §4
[23] = Terminal half life in mouse heart at 23 umol/kg, ip administered as bolus by LC-MS analysis; assay type: ADME, organism-based; details: read-out: beta t1/2; how it was run: as §3

T1 sequence (Q01650 whole entry): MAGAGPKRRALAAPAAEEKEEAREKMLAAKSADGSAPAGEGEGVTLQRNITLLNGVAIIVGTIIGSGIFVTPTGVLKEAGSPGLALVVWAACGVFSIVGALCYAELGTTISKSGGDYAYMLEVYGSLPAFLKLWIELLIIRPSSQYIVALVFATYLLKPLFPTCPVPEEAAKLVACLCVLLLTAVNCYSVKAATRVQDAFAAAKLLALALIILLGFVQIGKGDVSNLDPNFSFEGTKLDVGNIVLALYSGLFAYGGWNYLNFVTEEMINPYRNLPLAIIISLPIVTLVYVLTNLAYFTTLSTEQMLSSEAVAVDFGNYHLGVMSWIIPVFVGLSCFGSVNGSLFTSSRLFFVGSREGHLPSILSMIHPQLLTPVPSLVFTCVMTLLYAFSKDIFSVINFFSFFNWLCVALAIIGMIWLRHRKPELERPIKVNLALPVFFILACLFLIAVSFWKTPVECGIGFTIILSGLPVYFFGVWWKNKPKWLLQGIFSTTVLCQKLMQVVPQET
T2 sequence (Q9Z127 whole entry, the tested form may be a part): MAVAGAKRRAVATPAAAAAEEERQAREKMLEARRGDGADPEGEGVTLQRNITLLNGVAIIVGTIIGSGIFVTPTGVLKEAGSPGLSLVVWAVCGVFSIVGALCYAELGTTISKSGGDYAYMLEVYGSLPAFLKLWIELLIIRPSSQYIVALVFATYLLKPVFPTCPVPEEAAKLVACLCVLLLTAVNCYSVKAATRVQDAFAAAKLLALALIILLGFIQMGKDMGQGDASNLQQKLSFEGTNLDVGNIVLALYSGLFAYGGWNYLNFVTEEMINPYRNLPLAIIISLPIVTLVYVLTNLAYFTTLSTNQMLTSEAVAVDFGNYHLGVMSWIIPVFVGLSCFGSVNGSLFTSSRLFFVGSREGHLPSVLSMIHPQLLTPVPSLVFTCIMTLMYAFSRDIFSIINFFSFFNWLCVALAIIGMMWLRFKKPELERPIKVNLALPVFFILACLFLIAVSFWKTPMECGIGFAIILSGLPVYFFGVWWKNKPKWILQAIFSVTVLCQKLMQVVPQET

CNC(=O)COc1ccc(-c2c(C#N)c(NC(=O)c3cccc(C[C@H](N)C(=O)O)c3)n3c(nc4ccccc43)c2C#N)cc1
fAUC [1]: 18.4 nmol/g/min | Drug uptake [2]: 2.63 nmol/mg | Tmax [3]: 30 min | Cmax [4]: 24.1 nmol/g | Activity [5]: 60.4% | Activity [6]: 65% | fAUC [7]: 18.9 nmol/g/min | inhibition [8]: 77.8% | fAUC [9]: 7.8 nmol/min/mL | Ratio [10]: 156 | Cmax [11]: 22.5 nmol/g | AUC [12]: 1930 nmol/g/min | Tmax [13]: 10 min | fraction unbound [14]: 0.0098 | Stability [15]: Stable | Activity [16]: 49.7% | AUC [17]: 249 nmol/g/min | fraction unbound [18]: 0.0103 | Kin [19]: 8.2 ×10⁻⁵ ml/s/g | Tmax [20]: 30 min | inhibition in vivo at 23 µmol/kg [21]: 14% | Activity [22]: 68.6% | half-life [23]: 19.8 min

Reference: ChEMBL document CHEMBL4425108, “A Selective and Slowly Reversible Inhibitor of l-Type Amino Acid Transporter 1 (LAT1) Potentiates Antiproliferative Drug Efficacy in Cancer Cells” (J Med Chem, 2016)
